Measurements: ChEMBL document CHEMBL4321879, “Novel Class of Colony-Stimulating Factor 1 Receptor Kinase Inhibitors Based on an o-Aminopyridyl Alkynyl Scaffold as Potential Treatment for Inflammatory Disorders” (J Med Chem, 2020)

How the values were obtained:
[1] = target: Macrophage colony-stimulating factor 1 receptor (Homo sapiens, UniProt P07333); experiment: Inhibition of recombinant CSF1R (unknown origin) using poly (Glu, Tyr)4:1 as substrate measured after 1 hr by ELISA
[2] = test system: RAW264.7; experiment: Antiinflammatory activity in mouse RAW264.7 cells assessed as reduction in LPS-induced TNFalpha release measured after 24 hrs by ELISA; assay type: functional, cell-based; conditions: RAW264.7, 24 h
How it was run: (§1)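 RAW264.7 cells in DMEM with 10% FBS and 0.125% DMSO were incubated with compound, then primed with LPS 1 μg/mL for 24 h. Supernatant TNF-α and IL-6 measured by mouse ELISA. IC50 from log(inhibitor) versus normalized response nonlinear fit.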

[3] = Cytotoxicity against mouse RAW264.7 cells assessed as reduction in cell viability measured after 24 hrs by CCK8 assay; assay type: cell-based
How it was run: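 RAW264.7 cells were seeded in triplicate in DMEM and exposed to compound for 24 h. CCK-8 was added, incubated 1 h, and absorbance read at 450 nm with 570 nm reference. CC50 from log(inhibitor) versus normalized response nonlinear fit.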

[4] = test system: RAW264.7; experiment: Antiinflammatory activity in mouse RAW264.7 cells assessed as reduction in LPS-induced IL6 release measured after 24 hrs by ELISA; assay type: functional, cell-based; conditions: RAW264.7, 24 h; how it was run: as §1
[5] = target: Fibroblast growth factor receptor 2 (Homo sapiens, UniProt P21802); experiment: Inhibition of recombinant human N-terminal His6-tagged FGFR2 (456 to 770 residues) expressed in baculovirus infected Sf21 insect cells using poly (Glu, Tyr)4:1 as substrate measured after 1 hr by ELISA
Fibroblast growth factor receptor 2, sequence (P21802 whole entry, the tested form may be a part): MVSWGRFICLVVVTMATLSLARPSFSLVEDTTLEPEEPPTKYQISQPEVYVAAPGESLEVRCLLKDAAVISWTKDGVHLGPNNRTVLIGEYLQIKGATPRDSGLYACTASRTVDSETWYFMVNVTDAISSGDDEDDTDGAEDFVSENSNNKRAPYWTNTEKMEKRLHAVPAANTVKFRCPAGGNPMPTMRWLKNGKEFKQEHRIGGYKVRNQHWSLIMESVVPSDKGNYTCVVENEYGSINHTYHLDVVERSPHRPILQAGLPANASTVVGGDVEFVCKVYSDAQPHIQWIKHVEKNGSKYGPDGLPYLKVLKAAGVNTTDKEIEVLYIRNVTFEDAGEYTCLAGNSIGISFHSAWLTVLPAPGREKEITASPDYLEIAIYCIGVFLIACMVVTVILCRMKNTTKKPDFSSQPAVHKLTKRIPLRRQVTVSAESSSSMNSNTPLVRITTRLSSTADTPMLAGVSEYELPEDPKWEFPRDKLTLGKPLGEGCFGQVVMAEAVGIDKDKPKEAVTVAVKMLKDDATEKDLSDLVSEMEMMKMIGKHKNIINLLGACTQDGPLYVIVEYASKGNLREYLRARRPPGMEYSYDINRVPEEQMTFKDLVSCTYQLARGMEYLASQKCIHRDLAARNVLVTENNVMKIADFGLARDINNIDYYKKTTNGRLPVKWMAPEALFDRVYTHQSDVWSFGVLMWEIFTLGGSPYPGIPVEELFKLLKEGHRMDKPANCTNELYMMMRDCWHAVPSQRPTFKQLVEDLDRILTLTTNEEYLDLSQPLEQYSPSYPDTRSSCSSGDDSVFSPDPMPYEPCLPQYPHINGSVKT
How it was run: (§2)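 Recombinant kinase was incubated with compound in reaction buffer containing 5 μM ATP, in wells precoated with poly(Glu,Tyr) 4:1, for 1 h at 37 °C. Phosphorylation was detected by ELISA.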

[6] = target: Fibroblast growth factor receptor 1 (Homo sapiens, UniProt P11362); experiment: Inhibition of recombinant human N-terminal GST-tagged FGFR1 (456 to 765 residues) expressed in baculovirus infected Sf21 insect cells using poly (Glu, Tyr)4:1 as substrate measured after 1 hr by ELISA; how it was run: as §2
Fibroblast growth factor receptor 1, sequence (P11362 whole entry, the tested form may be a part): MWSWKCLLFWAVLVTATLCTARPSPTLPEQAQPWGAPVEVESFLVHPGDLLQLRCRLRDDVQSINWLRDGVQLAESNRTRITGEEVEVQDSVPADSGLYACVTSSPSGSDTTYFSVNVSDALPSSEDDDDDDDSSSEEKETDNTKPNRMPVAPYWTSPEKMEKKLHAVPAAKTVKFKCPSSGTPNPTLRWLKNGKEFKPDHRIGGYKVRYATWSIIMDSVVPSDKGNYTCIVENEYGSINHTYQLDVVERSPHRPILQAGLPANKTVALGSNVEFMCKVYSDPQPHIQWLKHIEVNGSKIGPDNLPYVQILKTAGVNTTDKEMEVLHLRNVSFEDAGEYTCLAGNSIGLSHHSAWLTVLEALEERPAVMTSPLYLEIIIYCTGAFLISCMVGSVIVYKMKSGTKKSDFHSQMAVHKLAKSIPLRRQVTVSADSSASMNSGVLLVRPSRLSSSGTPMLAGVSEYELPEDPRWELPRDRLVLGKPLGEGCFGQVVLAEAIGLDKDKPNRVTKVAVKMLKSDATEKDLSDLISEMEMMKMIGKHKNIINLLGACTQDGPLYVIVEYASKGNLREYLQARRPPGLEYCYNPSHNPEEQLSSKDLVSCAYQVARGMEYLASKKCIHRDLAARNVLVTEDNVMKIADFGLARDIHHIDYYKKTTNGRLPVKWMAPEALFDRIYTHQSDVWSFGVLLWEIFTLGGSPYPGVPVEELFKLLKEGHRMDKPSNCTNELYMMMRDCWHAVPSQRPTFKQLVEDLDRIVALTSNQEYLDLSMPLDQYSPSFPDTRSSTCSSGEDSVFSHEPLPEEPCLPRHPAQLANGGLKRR

[7] = target: Fibroblast growth factor receptor 3 (Homo sapiens, UniProt P22607); experiment: Inhibition of recombinant human N-terminal His6-tagged FGFR3 (447 to 761 residues) expressed in baculovirus infected Sf21 insect cells using poly (Glu, Tyr)4:1 as substrate measured after 1 hr by ELISA; how it was run: as §2
Fibroblast growth factor receptor 3, sequence (P22607 whole entry, the tested form may be a part): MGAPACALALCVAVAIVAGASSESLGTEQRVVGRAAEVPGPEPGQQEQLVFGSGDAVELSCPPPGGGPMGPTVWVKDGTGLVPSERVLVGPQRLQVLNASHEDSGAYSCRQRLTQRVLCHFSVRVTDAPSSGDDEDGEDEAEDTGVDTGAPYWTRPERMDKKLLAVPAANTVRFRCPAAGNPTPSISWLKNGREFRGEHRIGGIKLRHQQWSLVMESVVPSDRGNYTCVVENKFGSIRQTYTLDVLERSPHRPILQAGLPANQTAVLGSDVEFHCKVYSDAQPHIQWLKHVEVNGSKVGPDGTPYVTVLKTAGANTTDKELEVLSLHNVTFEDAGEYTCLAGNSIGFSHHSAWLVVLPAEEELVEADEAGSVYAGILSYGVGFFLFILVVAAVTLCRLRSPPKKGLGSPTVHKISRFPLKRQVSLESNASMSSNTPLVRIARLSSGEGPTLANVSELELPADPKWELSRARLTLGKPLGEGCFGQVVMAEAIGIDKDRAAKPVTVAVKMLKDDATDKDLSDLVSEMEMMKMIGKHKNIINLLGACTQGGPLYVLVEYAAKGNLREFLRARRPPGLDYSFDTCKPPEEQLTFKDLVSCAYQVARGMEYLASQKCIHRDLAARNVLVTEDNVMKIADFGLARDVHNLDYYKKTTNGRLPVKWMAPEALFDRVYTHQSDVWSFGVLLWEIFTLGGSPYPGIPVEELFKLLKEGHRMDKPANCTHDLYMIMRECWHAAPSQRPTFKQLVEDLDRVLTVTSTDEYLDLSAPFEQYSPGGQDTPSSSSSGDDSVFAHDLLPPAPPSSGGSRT

[8] = target: Fibroblast growth factor receptor 4 (Homo sapiens, UniProt P22455); experiment: Inhibition of recombinant human N-terminal His6-tagged FGFR4 (442 to 755 residues) expressed in baculovirus infected Sf21 insect cells using poly (Glu, Tyr)4:1 as substrate measured after 1 hr by ELISA
Fibroblast growth factor receptor 4, sequence (P22455 whole entry, the tested form may be a part): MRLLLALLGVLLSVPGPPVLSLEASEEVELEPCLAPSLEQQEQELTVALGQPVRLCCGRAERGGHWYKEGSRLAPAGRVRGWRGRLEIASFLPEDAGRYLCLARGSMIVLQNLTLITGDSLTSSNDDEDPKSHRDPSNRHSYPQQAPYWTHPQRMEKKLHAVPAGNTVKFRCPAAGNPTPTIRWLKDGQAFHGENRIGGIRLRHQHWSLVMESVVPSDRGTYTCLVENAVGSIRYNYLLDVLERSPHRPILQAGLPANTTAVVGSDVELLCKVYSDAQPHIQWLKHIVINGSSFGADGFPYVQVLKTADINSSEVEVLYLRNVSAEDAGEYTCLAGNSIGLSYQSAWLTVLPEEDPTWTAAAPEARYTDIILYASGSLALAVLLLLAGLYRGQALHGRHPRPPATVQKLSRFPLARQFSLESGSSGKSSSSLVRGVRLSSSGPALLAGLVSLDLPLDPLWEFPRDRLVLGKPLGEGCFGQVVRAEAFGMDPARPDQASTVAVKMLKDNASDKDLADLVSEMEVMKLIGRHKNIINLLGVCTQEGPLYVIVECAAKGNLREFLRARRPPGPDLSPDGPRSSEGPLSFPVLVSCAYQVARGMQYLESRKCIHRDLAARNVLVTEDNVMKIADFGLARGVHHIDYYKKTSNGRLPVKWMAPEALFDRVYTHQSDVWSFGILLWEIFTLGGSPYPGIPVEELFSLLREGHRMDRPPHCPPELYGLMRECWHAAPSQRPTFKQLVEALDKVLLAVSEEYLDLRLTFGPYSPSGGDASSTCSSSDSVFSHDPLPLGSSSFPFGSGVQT
How it was run: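 ELISA kinase assay: recombinant kinase added to wells precoated with poly(Glu,Tyr)4:1 and incubated with compound in reaction buffer containing 5 μM ATP, 37 °C for 1 h; wells then washed before antibody detection.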

Macrophage colony-stimulating factor 1 receptor, sequence (P07333 whole entry): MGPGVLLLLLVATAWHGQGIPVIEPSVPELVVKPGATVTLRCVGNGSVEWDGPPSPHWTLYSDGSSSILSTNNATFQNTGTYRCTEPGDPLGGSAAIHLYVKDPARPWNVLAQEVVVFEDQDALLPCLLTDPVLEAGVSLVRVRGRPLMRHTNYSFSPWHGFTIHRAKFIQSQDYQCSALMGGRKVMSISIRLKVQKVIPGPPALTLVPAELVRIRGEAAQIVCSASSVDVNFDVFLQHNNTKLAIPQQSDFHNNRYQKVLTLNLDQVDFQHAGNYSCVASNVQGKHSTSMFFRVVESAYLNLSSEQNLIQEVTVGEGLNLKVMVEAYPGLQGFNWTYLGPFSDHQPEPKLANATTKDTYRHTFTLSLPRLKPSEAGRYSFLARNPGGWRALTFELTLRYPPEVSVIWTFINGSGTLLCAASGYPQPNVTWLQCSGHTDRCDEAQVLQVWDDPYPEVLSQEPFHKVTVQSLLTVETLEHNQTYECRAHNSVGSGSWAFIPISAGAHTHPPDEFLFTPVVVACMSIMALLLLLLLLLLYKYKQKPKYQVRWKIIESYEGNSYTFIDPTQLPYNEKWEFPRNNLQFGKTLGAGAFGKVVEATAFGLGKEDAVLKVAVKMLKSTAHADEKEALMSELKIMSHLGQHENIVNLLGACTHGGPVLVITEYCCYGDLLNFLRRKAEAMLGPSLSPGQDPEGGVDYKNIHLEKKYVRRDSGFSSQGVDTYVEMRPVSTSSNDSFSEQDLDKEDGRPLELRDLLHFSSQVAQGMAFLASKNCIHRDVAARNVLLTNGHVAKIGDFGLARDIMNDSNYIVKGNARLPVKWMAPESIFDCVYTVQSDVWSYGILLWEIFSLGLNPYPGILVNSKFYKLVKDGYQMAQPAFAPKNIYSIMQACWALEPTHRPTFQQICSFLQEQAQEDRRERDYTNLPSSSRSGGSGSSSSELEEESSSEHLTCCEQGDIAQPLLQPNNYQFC

Compound	IC50 [1] [nM]	other results
COc1ccccc1NC(=O)c1ccc(C)c(C#Cc2cc(-c3cnn(C)c3)cnc2N)c1	20.2	–
FC(F)(F)c1ccc(CNc2ccc(Cc3c[nH]c4ncc(Cl)cc34)cn2)cn1 [PEXIDARTINIB]	–	IC50 [2]: 400 nM; CC50 at 24 h [3]: 20500 nM; IC50 [4]: 430 nM
COc1cc(NC(=O)c2ccc(OC)c(C#Cc3cc(-c4cnn(C)c4)cnc3N)c2)cc(OC)c1	263	–
Cc1cc(C(=O)Nc2ccc(Cl)cc2)ccc1C#Cc1cc(-c2cnn(C)c2)cnc1N	> 1000	–
Cc1ccc(C(=O)Nc2ccccc2Cl)cc1C#Cc1cc(-c2cnn(C)c2)cnc1N	318	–
COc1cc(NC(=O)c2ccc(C)c(C#Cc3cnc4cccnn34)c2)cc(OC)c1	25.1	–
COc1cc(NC(=O)c2cccc(C#Cc3cc(-c4cnn(C)c4)cnc3N)c2)cc(OC)c1	16.1	–
COc1cc(NC(=O)c2ccc(C(F)(F)F)c(C#Cc3cc(-c4cnn(C)c4)cnc3N)c2)cc(OC)c1	> 1000	–
Cc1ccc(C(=O)Nc2cccc(Cl)c2)cc1C#Cc1cc(-c2cnn(C)c2)cnc1N	1.3	–
Cc1ccc(C(=O)Nc2ccc(C(F)(F)F)cc2)cc1C#Cc1cc(-c2cnn(C)c2)cnc1N	3	–
COc1cc(NC(=O)c2ccc(F)c(C#Cc3cc(-c4cnn(C)c4)cnc3N)c2)cc(OC)c1	160	–
COc1cc(NC(=O)c2ccc(C)c(C#Cc3cccnc3)c2)cc(OC)c1	219	–
COC(=O)c1cnc(N)c(C#Cc2cc(C(=O)Nc3cc(OC)cc(OC)c3)ccc2C)c1	5.5	–
Cc1ccc(C(=O)Nc2ccc(CN3CCN(C)CC3)c(C(F)(F)F)c2)cc1C#Cc1cncc2ccccc12	46	–
COc1cc(NC(=O)c2ccc(C)c(C#Cc3cc(Cl)cnc3N)c2)cc(OC)c1	16.6	–
Cc1ccc(NC(=O)c2ccc(Cl)cc2)cc1C#Cc1cc(-c2cnn(C)c2)cnc1N	7.2	–
Cc1ccc(CNc2ccc(Cl)cc2)cc1C#Cc1cc(-c2cnn(C)c2)cnc1N	> 1000	–
COc1cc(NC(=O)c2ccc(C(C)C)c(C#Cc3cc(-c4cnn(C)c4)cnc3N)c2)cc(OC)c1	> 1000	–

More lines, main results first:

IC50 [1] [nM]	Compound	other results
6.5	Cc1ccc(C(=O)Nc2ccccc2)cc1C#Cc1cc(-c2cnn(C)c2)cnc1N	–
28.5	COc1cc(NC(=O)c2ccc(C)c(C#Cc3cccnc3N)c2)cc(OC)c1	–
6.5	COc1cc(NC(=O)c2ccc(Cl)c(C#Cc3cc(-c4cnn(C)c4)cnc3N)c2)cc(OC)c1	–
> 1000	Cc1ccc(C(=O)N(C)c2ccc(Cl)cc2)cc1C#Cc1cc(-c2cnn(C)c2)cnc1N	–
3.5	COc1cc(NC(=O)c2ccc(C)c(C#Cc3cc(C(N)=O)cnc3N)c2)cc(OC)c1	–
2.4	Cc1ccc(C(=O)Nc2cccc(C(F)(F)F)c2)cc1C#Cc1cc(-c2cnn(C)c2)cnc1N	–
2.6	COc1cc(NC(=O)c2ccc(C)c(C#Cc3cc(-c4cnn(C)c4)cnc3N)c2)cc(OC)c1	–
10.8	Cc1ccc(C(=O)Nc2ccc(Cl)c(Cl)c2)cc1C#Cc1cc(-c2cnn(C)c2)cnc1N	–
8.1	CNC(=O)c1cnc(N)c(C#Cc2cc(C(=O)Nc3cc(OC)cc(OC)c3)ccc2C)c1	–
1.4	COc1ccc(NC(=O)c2ccc(C)c(C#Cc3cc(-c4cnn(C)c4)cnc3N)c2)cc1	–
23.4	COc1cc(NC(=O)c2ccc(C)c(C#Cc3cncc4ccccc34)c2)cc(OC)c1	IC50 [5]: > 1000 nM; IC50 [6]: > 1000 nM; IC50 [7]: > 1000 nM; IC50 [8]: > 1000 nM
5.9	Cc1ccc(C(=O)Nc2ccc(Cl)cc2Cl)cc1C#Cc1cc(-c2cnn(C)c2)cnc1N	–
1.4	COc1cccc(NC(=O)c2ccc(C)c(C#Cc3cc(-c4cnn(C)c4)cnc3N)c2)c1	–
